This is an account of results in ChEMBL document CHEMBL3352199, “Biological evaluation of halogenated thiazolo[3,2-a]pyrimidin-3-one carboxylic acid derivatives targeting the YycG histidine kinase” (Eur J Med Chem, 2014).

Each structure is given as a SMILES string. In brackets after ≈: the same amount, converted by molar mass. Activity calls are given as the source filed them.

One series has as its system Escherichia coli. The series is described as follows: Antimicrobial activity against Escherichia coli ATCC 25922 after 12 to 16 hrs by broth micro-dilution method. Type of series: functional. The method, boiled down: (§1)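 Broth micro-dilution in tubes per CLSI. Serial twofold dilutions in Mueller-Hinton broth, top final concentration 200. The inoculum was 6 h cultures adjusted to 0.5 McFarland. Incubated 37 °C 12–16 h. MIC is the lowest concentration with no visible growth by eye. Growth control (no drug) and sterility control (uninoculated broth) were included.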

Series [1] has as its system Staphylococcus epidermidis. The series is described as follows: Antimicrobial activity against Staphylococcus epidermidis ATCC 35984 after 12 to 16 hrs by broth micro-dilution method. Type of series: functional. The method, boiled down:
as §1
Background: Dilution methods test growth across graded concentrations, often in twofold steps.

Another series concerns Shigella flexneri. The series is described as follows: Antimicrobial activity against Shigella flexneri 301 after 12 to 16 hrs by broth micro-dilution method. Type of series: functional. The method, boiled down:
as §1

Another series relates to Staphylococcus aureus. The series is described as follows: Antimicrobial activity against Staphylococcus aureus ATCC 25923 after 12 to 16 hrs by broth micro-dilution method. Type of series: functional. The method, boiled down: as §1
In series [2] the test system is Staphylococcus epidermidis. The series is described as follows: Antimicrobial activity against Staphylococcus epidermidis ATCC 12228 after 12 to 16 hrs by broth micro-dilution method. Type of series: functional. In short, it runs like this:
as §1

In series [3] the test system is Staphylococcus epidermidis. The series is described as follows: Antibiofilm activity against Staphylococcus epidermidis ATCC 35984 at 50 uM after 18 hrs by crystal violet staining method. Type of series: functional, organism-based. The method, boiled down: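 S. epidermidis ATCC35984 suspension seeded in microtiter wells, 37 °C 6 h to form young biofilm. PBS-washed ×4, then fresh TSB with graded compound dilutions, 37 °C 18 h. Washed, methanol-fixed 15 min, air-dried, crystal violet stained, OD570 read. Cut-off ODc = mean OD570 of negative control + 3×SD (0.28); triplicate.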

The nature of series [4]: Hemolytic activity in human erythrocytes at 100 uM after 1 hr by spectrophotometry. Type of series: ADME, cell-based. The conditions noted are these: erythrocyte, 50 µM, in the assay text read “50 uM” for “100 uM”. In short, it runs like this: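 Healthy human erythrocytes exposed to compounds. After incubation, centrifuged at 350 × g for 10 min, and hemolysis read as supernatant absorbance at 570 nm. DMSO (0.1%) served as negative control and Triton X-100 (1%) as positive control.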

The nature of series [5]: Inhibition of recombinant YycG kinase HK domain autophosphorylation activity (unknown origin) expressed in Escherichia coli BL21 (DE3) preincubated for 30 mins by ATP-Luminescence assay. In short, it runs like this:
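YycG HATPase_c + HisKA domains, expressed in E. coli BL21(DE3), purified on Ni-NTA. Protein at 0.13 mmol/L pre-incubated with serial compound dilutions in 40 mmol/L Tris pH 8.0, 20 mmol/L MgCl₂, 0.1 mg/mL BSA, 25 °C 30 min. ATP 4 mmol/L added, 30 min at 25 °C. Remaining ATP measured by Kinase-Glo luminescence. IC50 fitted from phosphorylation-inhibition rates.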

Turning to `CCOC(=O)C1=C(c2ccccc2)N=c2s/c(=C\c3ccc(-c4cccc(C(=O)O)c4)o3)c(=O)n2C1c1ccc([N+](=O)[O-])cc1` (configuration not stated), the MIC (commonly the lowest concentration found to suppress growth) in the series with Escherichia coli is greater than 200 µM; in series [1], 1.56 µM (≈ 0.97 µg/mL); against Shigella flexneri, greater than 200 µM; against Staphylococcus aureus it was 25 µM (≈ 15.5 µg/mL); in series [2] it was 3.12 µM (≈ 1.94 µg/mL). Besides, the result in series [3] was inactive. Moreover, in series [4], the Activity result is on record as “Non-toxic”.

In the case of `CCOC(=O)C1=C(c2ccccc2)N=c2s/c(=C\c3ccc(-c4ccc(C(=O)O)cc4)o3)c(=O)n2C1c1ccc(Cl)cc1` (configuration not stated), the MIC against Escherichia coli is greater than 200 µM; in series [1] it was 6.25 µM (≈ 3.82 µg/mL); in the series on Shigella flexneri, greater than 200 µM; in the series on Staphylococcus aureus, 6.25 µM (≈ 3.82 µg/mL); in series [2], 3.12 µM (≈ 1.91 µg/mL). In series [3], the result was Active. Further, the Activity result in series [4] was “Non-toxic”.

For `CCOC(=O)C1=C(c2ccccc2)N=c2s/c(=C\c3ccc(OCC(=O)O)cc3)c(=O)n2C1c1ccc(Cl)cc1` (configuration not stated), the MIC in the series with Escherichia coli was greater than 200 µM; in series [1], 3.12 µM (≈ 1.8 µg/mL); in the series with Shigella flexneri it was greater than 200 µM; in series [2], 3.12 µM (≈ 1.8 µg/mL). Also, the outcome in series [3] was inactive. In addition, in series [4], the Activity entry is recorded as “Non-toxic”.

`COc1ccc(C2C=C(c3ccccc3)N=c3s/c(=C\c4ccc(-c5cccc(C(=O)O)c5)o4)c(=O)n32)cc1` (configuration not stated): the MIC in the series with Escherichia coli was greater than 200 µM; in series [1], 1.56 µM (≈ 0.834 µg/mL); in the series on Shigella flexneri, greater than 200 µM; in the series on Staphylococcus aureus it was 6.25 µM (≈ 3.34 µg/mL); in series [2] it was 6.25 µM (≈ 3.34 µg/mL). Also, the 50% inhibitory concentration (IC50) – broadly, the concentration at which inhibition is half-maximal – in series [5] is 49.9 µM. The result in series [3] was inactive. Also, the Activity entry in series [4] is reported as “Non-toxic”.

Take `CCOC(=O)C1=C(c2ccccc2)N=c2s/c(=C\c3ccc(OCC(=O)O)c(OC)c3)c(=O)n2C1c1ccc(Cl)cc1` (configuration not stated): the MIC in the series with Escherichia coli is greater than 200 µM; in series [1], 200 µM (≈ 121 µg/mL); in the series on Shigella flexneri it was greater than 200 µM; in series [2] it was 200 µM (≈ 121 µg/mL). Besides, the result in series [3] was inactive.

As to `O=C(O)c1cccc(-c2ccc(/C=c3\sc4n(c3=O)C(c3ccc(Cl)cc3)C=C(c3ccccc3)N=4)o2)c1` (configuration not stated), the MIC against Escherichia coli was greater than 200 µM; in series [1], 1.56 µM (≈ 0.841 µg/mL); in the series on Shigella flexneri it was greater than 200 µM; in the series on Staphylococcus aureus, 3.12 µM (≈ 1.68 µg/mL); in series [2], 6.25 µM (≈ 3.37 µg/mL). For the same compound, the IC50 in series [5] is 55.6 µM. The outcome in series [3] was Active. In addition, the Activity result in series [4] was “Non-toxic”.

Take `CCOC(=O)C1=C(c2ccccc2)N=c2s/c(=C\c3ccc(-c4cccc(C(=O)O)c4)o3)c(=O)n2C1c1ccc(F)cc1` (configuration not stated): the MIC against Escherichia coli was greater than 200 µM; in series [1], 6.25 µM (≈ 3.72 µg/mL); against Shigella flexneri, greater than 200 µM; against Staphylococcus aureus it was 6.25 µM (≈ 3.72 µg/mL); in series [2] it was 3.12 µM (≈ 1.86 µg/mL). Besides, in series [3], the outcome was Active. Further, the Activity result in series [4] was “Non-toxic”.

For the compound `CCOC(=O)C1=C(c2ccccc2)N=c2s/c(=C\c3ccc(-c4cccc(C(=O)O)c4)o3)c(=O)n2C1c1ccc2c(c1)OCO2` (configuration not stated), the MIC is greater than 200 µM against Escherichia coli; 6.25 µM (≈ 3.88 µg/mL) in series [1]; greater than 200 µM in the series with Shigella flexneri; 6.25 µM (≈ 3.88 µg/mL) in the series with Staphylococcus aureus; 6.25 µM (≈ 3.88 µg/mL) in series [2]. For the same compound, in series [5], the IC50 was 14 µM. In series [3], the result was Active. Also, the Activity entry in series [4] is reported as “Non-toxic”.

For the compound `CCOC(=O)C1=C(c2ccccc2)N=c2s/c(=C\c3ccc(-c4ccc(C(=O)O)cc4)o3)c(=O)n2C1c1ccc(F)cc1` (configuration not stated), the MIC in the series on Escherichia coli was greater than 200 µM; in series [1], 6.25 µM (≈ 3.72 µg/mL); in the series on Shigella flexneri, greater than 200 µM; in the series on Staphylococcus aureus it was 6.25 µM (≈ 3.72 µg/mL); in series [2] it was 6.25 µM (≈ 3.72 µg/mL). Moreover, the outcome in series [3] was Active. For the same compound, the Activity entry in series [4] was “Non-toxic”.

For the compound `CCOC(=O)C1=C(C)N=c2s/c(=C\c3ccc(OCC(=O)O)cc3)c(=O)n2C1c1ccc(OC)cc1` (configuration not stated), the minimum inhibitory concentration (MIC) was greater than 200 µM in the series with Escherichia coli, 50 µM (≈ 25.4 µg/mL) in series [1], greater than 200 µM against Shigella flexneri and 50 µM (≈ 25.4 µg/mL) in series [2]. Also, the result in series [3] was inactive. In addition, in series [4], the Activity entry is “Non-toxic”.

Consider `CCOC(=O)C1=C(C)N=c2s/c(=C\c3ccc(-c4cccc(C(=O)O)c4)o3)c(=O)n2C1c1ccc(OC)cc1` (configuration not stated), for which the figures for the minimum inhibitory concentration (MIC) (against Escherichia coli; in series [1]; against Shigella flexneri) were greater than 200 µM, 6.25 µM (≈ 3.4 µg/mL) and greater than 200 µM, respectively. Moreover, in series [3], the outcome was inactive. Further, in series [4], the Activity result is listed as “Non-toxic”.

For the compound `CCOC(=O)C1=C(c2ccccc2)N=c2s/c(=C\c3ccc(-c4cccc(C(=O)O)c4)o3)c(=O)n2C1c1ccc(O)cc1` (configuration not stated), the minimum inhibitory concentration (MIC) with Escherichia coli is greater than 200 µM; in series [1], 50 µM (≈ 29.6 µg/mL); against Shigella flexneri, greater than 200 µM; in series [2] it was 50 µM (≈ 29.6 µg/mL). Further, the result in series [3] was inactive. In series [4], the Activity result was “Non-toxic”.

For the compound `CCOC(=O)C1=C(c2ccccc2)N=c2s/c(=C\c3ccc(-c4cccc(C(=O)O)c4)o3)c(=O)n2C1c1ccc(Cl)cc1` (configuration not stated), the MIC is greater than 200 µM with Escherichia coli; 1.56 µM (≈ 0.953 µg/mL) in series [1]; greater than 200 µM in the series on Shigella flexneri; 6.25 µM (≈ 3.82 µg/mL) against Staphylococcus aureus; 3.12 µM (≈ 1.91 µg/mL) in series [2]. Besides, the IC50 in series [5] turned out to be 12.7 µM. Also, in series [3], the outcome was Active. The Activity result in series [4] was “Non-toxic”.

On to `CCOC(=O)C1=C(C)N=c2s/c(=C\c3ccc(OCC(=O)O)cc3)c(=O)n2C1c1ccc(Cl)cc1` (configuration not stated), for which the MIC against Escherichia coli is greater than 200 µM; in series [1] it was 200 µM (≈ 103 µg/mL); in the series with Shigella flexneri it was greater than 200 µM; in series [2], 200 µM (≈ 103 µg/mL). Besides, in series [3], the result was inactive. Further, in series [4], the Activity result is “Non-toxic”.

Turning to `O=C(O)c1cccc(-c2ccc(/C=c3\sc4n(c3=O)C(c3ccc(F)cc3)C=C(c3ccccc3)N=4)o2)c1` (configuration not stated), the minimal inhibitory concentration (MIC) against Escherichia coli is greater than 200 µM; in series [1] it was 6.25 µM (≈ 3.27 µg/mL); against Shigella flexneri, greater than 200 µM; against Staphylococcus aureus it was 6.25 µM (≈ 3.27 µg/mL); in series [2], 3.12 µM (≈ 1.63 µg/mL). In addition, the outcome in series [3] was Active. The Activity entry in series [4] is “Non-toxic”.

Regarding `CCOC(=O)C1=C(C)N=c2s/c(=C\c3ccc(OCC(=O)O)c(OC)c3)c(=O)n2C1c1ccc(OC)cc1` (configuration not stated), the MIC with Escherichia coli is greater than 200 µM; in series [1], 50 µM (≈ 26.9 µg/mL); against Shigella flexneri, greater than 200 µM; in series [2], 50 µM (≈ 26.9 µg/mL). Also, in series [3], the result was inactive.

For the compound `Cc1nnc(SCC2=C(C(=O)O)N3C(=O)[C@@H](NC(=O)Cn4cnnn4)[C@H]3SC2)s1` [CEFAZOLIN], the minimum inhibitory concentration (MIC) (in series [1]; with Staphylococcus aureus; in series [2]) was 17.6 µM (≈ 8 µg/mL) each time.

Take `CCOC(=O)C1=C(c2ccccc2)N=c2s/c(=C\c3ccc(-c4cccc(C(=O)O)c4)o3)c(=O)n2C1c1ccccc1` (configuration not stated): the MIC with Escherichia coli is greater than 200 µM; in series [1], 200 µM (≈ 115 µg/mL); against Shigella flexneri it was greater than 200 µM; in series [2], 200 µM (≈ 115 µg/mL). Also, the result in series [3] was inactive. The Activity entry in series [4] is given as “Non-toxic”.

With `CCOC(=O)C1=C(c2ccccc2)N=c2s/c(=C\c3ccc(-c4cccc(C(=O)O)c4)o3)c(=O)n2C1c1ccc(OC)cc1` (configuration not stated), the minimum inhibitory concentration (MIC) against Escherichia coli was greater than 200 µM; in series [1], 3.12 µM (≈ 1.9 µg/mL); against Shigella flexneri, greater than 200 µM; in series [2], 3.12 µM (≈ 1.9 µg/mL). Also, the result in series [3] was Active. In addition, the Activity result in series [4] is “Non-toxic”.

For `CCOC(=O)C1=C(c2ccccc2)N=c2s/c(=C\c3ccc(-c4ccc(C(=O)O)cc4)o3)c(=O)n2C1c1ccc(OC)cc1` (configuration not stated), the minimal inhibitory concentration (MIC) is greater than 200 µM in the series with Escherichia coli, 6.25 µM (≈ 3.79 µg/mL) in series [1], greater than 200 µM in the series with Shigella flexneri and 6.25 µM (≈ 3.79 µg/mL) in series [2]. In addition, the result in series [3] was inactive. In series [4], the Activity result is reported as “Non-toxic”.
